From ChEMBL document CHEMBL1687848, “In vitro effect of qnrA1, qnrB1, and qnrS1 genes on fluoroquinolone activity against isogenic Escherichia coli isolates with mutations in gyrA and parC” (2011)

What was measured:
Type in all cases: functional
[1] = tested on: Escherichia coli; test: Antibacterial activity against Escherichia coli ATCC 25922 harboring GyrA S83L mutant assessed as resistant colonies recovered one step below mutant prevention concentration
Method in brief: (§1)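 Resistant colonies recovered from Mueller-Hinton plates one concentration step below the MPC for each fluoroquinolone were retested for MIC. Mutants taken from plated concentrations closest to the MPC had the QRDRs of gyrA and parC analysed.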

[2] = tested on: Escherichia coli; test: Antibacterial activity against qnrB gene expressing Escherichia coli ATCC 25922 harboring ParC S80R mutant and pBK-QnrB1 by broth microdilution method
[3] = tested on: Escherichia coli; test: Antibacterial activity against Escherichia coli ATCC 25922 harboring GyrA S83L mutant assessed as earliest time required to resistant colonies visible one step below mutant prevention concentration
[4] = tested on: Escherichia coli; test: Antibacterial activity against qnrA gene expressing Escherichia coli ATCC 25922 harboring ParC S80R mutant and pBK-QnrA1 by broth microdilution method
[5] = tested on: Escherichia coli; test: Antibacterial activity against Escherichia coli ATCC 25922 by broth microdilution method
[6] = tested on: Escherichia coli; test: Antibacterial activity against qnrA gene expressing Escherichia coli ATCC 25922 harboring GyrA S83L mutant and pBK-QnrA1 assessed as earliest time required to resistant colonies visible one step below mutant prevention concentration
[7] = tested on: Escherichia coli; test: Antibacterial activity against qnrS gene expressing Escherichia coli ATCC 25922 harboring GyrA S83L mutant and pBK-QnrS1 assessed as resistant colonies recovered one step below mutant prevention concentration; method in brief: as §1
[8] = tested on: Escherichia coli; test: Antibacterial activity against qnrB gene expressing Escherichia coli ATCC 25922 harboring GyrA S83L mutant and pBK-QnrB1 assessed as mutant prevention concentration
[9] = tested on: Escherichia coli; test: Antibacterial activity against Escherichia coli ATCC 25922 harboring ParC S80R mutant by broth microdilution method
[10] = tested on: Escherichia coli; test: Antibacterial activity against Escherichia coli ATCC 25922 expressing qnrS gene and pBK-QnrS1 assessed as mutant prevention concentration
[11] = tested on: Escherichia coli; test: Antibacterial activity against Escherichia coli ATCC 25922 harboring GyrA S83L mutant and ParC S80R mutant by broth microdilution method
[12] = tested on: Escherichia coli; test: Antibacterial activity against Escherichia coli ATCC 25922 expressing qnrS gene and pBK-QnrS1 by broth microdilution method
[13] = tested on: Escherichia coli; test: Antibacterial activity against qnrS gene expressing Escherichia coli ATCC 25922 harboring GyrA S83L mutant and pBK-QnrS1 by broth microdilution method
[14] = tested on: Escherichia coli; test: Antibacterial activity against qnrB gene expressing Escherichia coli ATCC 25922 harboring GyrA S83L mutant and pBK-QnrB1 by broth microdilution method
[15] = tested on: Escherichia coli; test: Antibacterial activity against Escherichia coli ATCC 25922 assessed as mutant prevention concentration
[16] = tested on: Escherichia coli; test: Antibacterial activity against qnrA gene expressing Escherichia coli ATCC 25922 harboring ParC S80R mutant, ParC S80R mutant and pBK-QnrA1 by broth microdilution method
[17] = tested on: Escherichia coli; test: Antibacterial activity against Escherichia coli ATCC 25922 expressing qnrB gene and pBK-QnrB1 assessed as earliest time required to resistant colonies visible one step below mutant prevention concentration
[18] = tested on: Escherichia coli; test: Antibacterial activity against qnrS gene expressing Escherichia coli ATCC 25922 harboring GyrA S83L mutant and pBK-QnrS1 assessed as earliest time required to resistant colonies visible one step below mutant prevention concentration
[19] = tested on: Escherichia coli; test: Antibacterial activity against qnrA gene expressing Escherichia coli ATCC 25922 harboring GyrA S83L mutant and pBK-QnrA1 by broth microdilution method
[20] = tested on: Escherichia coli; test: Antibacterial activity against Escherichia coli ATCC 25922 assessed as resistant colonies recovered one step below mutant prevention concentration; method in brief: as §1
[21] = tested on: Escherichia coli; test: Antibacterial activity against Escherichia coli ATCC 25922 expressing qnrA gene and pBK-QnrA1 by broth microdilution method
[22] = tested on: Escherichia coli; test: Antibacterial activity against Escherichia coli ATCC 25922 harboring GyrA S83L mutant assessed as mutant prevention concentration
[23] = tested on: Escherichia coli; test: Antibacterial activity against Escherichia coli ATCC 25922 expressing qnrB gene and pBK-QnrB1 assessed as mutant prevention concentration
[24] = tested on: Escherichia coli; test: Antibacterial activity against qnrS gene expressing Escherichia coli ATCC 25922 harboring GyrA S83L mutant and pBK-QnrS1 assessed as mutant prevention concentration
[25] = tested on: Escherichia coli; test: Antibacterial activity against qnrS gene expressing Escherichia coli ATCC 25922 harboring ParC S80R mutant, ParC S80R mutant and pBK-QnrS1 by broth microdilution method
[26] = tested on: Escherichia coli; test: Antibacterial activity against Escherichia coli ATCC 25922 expressing qnrA gene and pBK-QnrA1 assessed as mutant prevention concentration
[27] = tested on: Escherichia coli; test: Antibacterial activity against Escherichia coli ATCC 25922 harboring GyrA S83L mutant by broth microdilution method
[28] = tested on: Escherichia coli; test: Antibacterial activity against Escherichia coli ATCC 25922 expressing qnrA gene and pBK-QnrA1 assessed as earliest time required to resistant colonies visible one step below mutant prevention concentration
[29] = tested on: Escherichia coli; test: Antibacterial activity against qnrA gene expressing Escherichia coli ATCC 25922 harboring GyrA S83L mutant and pBK-QnrA1 assessed as mutant prevention concentration
[30] = tested on: Escherichia coli; test: Antibacterial activity against qnrA gene expressing Escherichia coli ATCC 25922 harboring GyrA S83L mutant and pBK-QnrA1 assessed as resistant colonies recovered one step below mutant prevention concentration; method in brief: as §1
[31] = tested on: Escherichia coli; test: Antibacterial activity against qnrB gene expressing Escherichia coli ATCC 25922 harboring GyrA S83L mutant and pBK-QnrB1 assessed as earliest time required to resistant colonies visible one step below mutant prevention concentration
[32] = tested on: Escherichia coli; test: Antibacterial activity against Escherichia coli ATCC 25922 expressing qnrS gene and pBK-QnrS1 assessed as earliest time required to resistant colonies visible one step below mutant prevention concentration
[33] = tested on: Escherichia coli; test: Antibacterial activity against Escherichia coli ATCC 25922 assessed as earliest time required to resistant colonies visible one step below mutant prevention concentration
[34] = tested on: Escherichia coli; test: Antibacterial activity against Escherichia coli ATCC 25922 expressing qnrB gene and pBK-QnrB1 by broth microdilution method
[35] = tested on: Escherichia coli; test: Antibacterial activity against qnrB gene expressing Escherichia coli ATCC 25922 harboring ParC S80R mutant, ParC S80R mutant and pBK-QnrB1 by broth microdilution method
[36] = tested on: Escherichia coli; test: Antibacterial activity against qnrS gene expressing Escherichia coli ATCC 25922 harboring ParC S80R mutant and pBK-QnrS1 by broth microdilution method
[37] = tested on: Escherichia coli; test: Antibacterial activity against Escherichia coli ATCC 25922 expressing qnrB gene and pBK-QnrB1 assessed as resistant colonies recovered one step below mutant prevention concentration; method in brief: as §1
[38] = tested on: Escherichia coli; test: Antibacterial activity against qnrB gene expressing Escherichia coli ATCC 25922 harboring GyrA S83L mutant and pBK-QnrB1 assessed as resistant colonies recovered one step below mutant prevention concentration; method in brief: as §1
[39] = tested on: Escherichia coli; test: Antibacterial activity against Escherichia coli ATCC 25922 expressing qnrS gene and pBK-QnrS1 assessed as resistant colonies recovered one step below mutant prevention concentration; method in brief: as §1
[40] = tested on: Escherichia coli; test: Antibacterial activity against Escherichia coli ATCC 25922 expressing qnrA gene and pBK-QnrA1 assessed as resistant colonies recovered one step below mutant prevention concentration; method in brief: as §1

C[C@H]1COc2c(N3CCN(C)CC3)c(F)cc3c(=O)c(C(=O)O)cn1c23.C[C@H]1COc2c(N3CCN(C)CC3)c(F)cc3c(=O)c(C(=O)O)cn1c23.O [LEVOFLOXACIN]
24 h: Time [3] | Time [6] | Time [28] | Time [32]
0.008 µg/mL: MBC [9]
0.03 µg/mL: MBC [5]
96 h: Time [18]
0.5 µg/mL: MBC [2] | MBC [4] | MBC [12] | MBC [14] | MBC [19] | MBC [21]
48 h: Time [17] | Time [33]
8 µg/mL: Activity [26]
1 µg/mL: MBC [35]
2 µg/mL: MIC [1] | MBC [13] | Activity [15] | MIC [16] | MIC [30]
4 µg/mL: MIC [7] | Activity [10] | MBC [16] | Activity [22] | Activity [23] | MBC [25] | MIC [25]
72 h: Time [31]
0.25 µg/mL: MIC [2] | MIC [4] | MBC [11] | MIC [11] | MIC [14] | MBC [27] | MBC [34] | MBC [36] | MIC [36]
16 µg/mL: Activity [8] | Activity [24]
0.125 µg/mL: MIC [12] | MIC [20] | MIC [27]
32 µg/mL: Activity [29]

COc1c(N2C[C@@H]3CCCN[C@@H]3C2)c(F)cc2c(=O)c(C(=O)O)cn(C3CC3)c12 [MOXIFLOXACIN]
0.015 µg/mL: MBC [5]
0.125 µg/mL: MBC [27]
1 µg/mL: MIC [1] | MIC [7] | MIC [38] | MIC [13] | MBC [34] | MIC [35]
24 h: Time [3] | Time [6] | Time [17] | Time [18] | Time [28] | Time [31] | Time [32]
16 µg/mL: Activity [29]
0.5 µg/mL: MBC [2] | MIC [2] | MBC [4] | MIC [4] | MIC [37] | MBC [14] | MIC [14] | MIC [39] | MBC [19] | MIC [19] | MBC [21] | MIC [40] | MBC [36]
0.25 µg/mL: MBC [11] | MIC [11] | MBC [12] | MIC [12] | MIC [21] | MIC [34] | MIC [36]
48 h: Time [33]
8 µg/mL: Activity [26]
4 µg/mL: Activity [10] | MBC [16] | Activity [22] | Activity [23] | MBC [25]
32 µg/mL: Activity [8] | Activity [24]
0.008 µg/mL: MIC [5] | MBC [9] | MIC [9]
2 µg/mL: MBC [13] | Activity [15] | MBC [35]
